{"source": "paper PMC4629469", "about": "(Bioorganic & medicinal chemistry letters, 2015)", "key": {"[1]": {"system": "M1, M3, and M5 human mAChRs", "test": "[3H]NMS binding, comparison over all three mAChR subtypes", "outline": "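Membranes from CHO cells stably expressing recombinant human M1, M3 or M5 mAChR. Inhibition of [3H]N-methylscopolamine binding by the test compound gives IC50, which is converted to Ki by the Cheng–Prusoff equation. Ki is the mean ± SEM of three independent experiments, each run in duplicate. Subtype comparisons use these Ki values at each receptor.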"}, "[2]": {"target": "T1, M5 recombinant human mAChRs (Homo sapiens, UniProt P08912)", "T1 sequence (P08912 1-532)": "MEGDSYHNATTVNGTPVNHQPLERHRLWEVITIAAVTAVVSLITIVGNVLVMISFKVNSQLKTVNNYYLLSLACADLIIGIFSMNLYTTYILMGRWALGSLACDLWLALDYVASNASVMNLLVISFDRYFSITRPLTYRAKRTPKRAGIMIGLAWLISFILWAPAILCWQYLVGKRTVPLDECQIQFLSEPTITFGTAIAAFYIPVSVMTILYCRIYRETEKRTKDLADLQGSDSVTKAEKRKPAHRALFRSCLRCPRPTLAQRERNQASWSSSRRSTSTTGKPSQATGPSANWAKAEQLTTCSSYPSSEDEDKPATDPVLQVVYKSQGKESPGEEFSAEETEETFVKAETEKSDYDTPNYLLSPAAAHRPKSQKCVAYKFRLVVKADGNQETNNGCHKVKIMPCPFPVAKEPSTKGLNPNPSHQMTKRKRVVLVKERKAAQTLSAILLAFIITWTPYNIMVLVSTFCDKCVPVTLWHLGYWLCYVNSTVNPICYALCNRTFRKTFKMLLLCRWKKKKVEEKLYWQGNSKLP", "test": "[3H]NMS binding to CHO cell membranes expressing M5 mAChR", "conditions": "vs compound 1"}, "[3]": {"target": "M3 recombinant human mAChRs (Homo sapiens, UniProt P20309)", "sequence (P20309 whole entry)": "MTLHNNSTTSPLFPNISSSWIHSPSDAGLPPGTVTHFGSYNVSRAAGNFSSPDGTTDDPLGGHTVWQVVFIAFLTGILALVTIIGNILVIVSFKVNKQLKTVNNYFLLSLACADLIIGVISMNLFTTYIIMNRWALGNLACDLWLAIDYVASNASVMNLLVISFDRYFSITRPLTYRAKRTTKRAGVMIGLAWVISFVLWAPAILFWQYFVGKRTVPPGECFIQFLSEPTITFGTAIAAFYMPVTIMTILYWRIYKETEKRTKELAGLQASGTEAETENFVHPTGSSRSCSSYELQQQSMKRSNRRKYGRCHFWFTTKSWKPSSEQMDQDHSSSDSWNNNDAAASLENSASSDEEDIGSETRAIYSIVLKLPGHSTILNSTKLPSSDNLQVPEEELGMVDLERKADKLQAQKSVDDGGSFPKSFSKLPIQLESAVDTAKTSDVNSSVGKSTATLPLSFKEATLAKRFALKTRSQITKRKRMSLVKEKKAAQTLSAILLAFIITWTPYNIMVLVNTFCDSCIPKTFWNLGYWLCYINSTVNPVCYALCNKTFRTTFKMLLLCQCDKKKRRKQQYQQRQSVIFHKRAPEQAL", "test": "[3H]NMS binding to CHO cell membranes expressing M3 mAChR", "conditions": "vs compound 1"}, "[4]": {"target": "T2, M1 recombinant human mAChRs (Homo sapiens, UniProt P11229)", "T2 sequence (P11229 1-460)": "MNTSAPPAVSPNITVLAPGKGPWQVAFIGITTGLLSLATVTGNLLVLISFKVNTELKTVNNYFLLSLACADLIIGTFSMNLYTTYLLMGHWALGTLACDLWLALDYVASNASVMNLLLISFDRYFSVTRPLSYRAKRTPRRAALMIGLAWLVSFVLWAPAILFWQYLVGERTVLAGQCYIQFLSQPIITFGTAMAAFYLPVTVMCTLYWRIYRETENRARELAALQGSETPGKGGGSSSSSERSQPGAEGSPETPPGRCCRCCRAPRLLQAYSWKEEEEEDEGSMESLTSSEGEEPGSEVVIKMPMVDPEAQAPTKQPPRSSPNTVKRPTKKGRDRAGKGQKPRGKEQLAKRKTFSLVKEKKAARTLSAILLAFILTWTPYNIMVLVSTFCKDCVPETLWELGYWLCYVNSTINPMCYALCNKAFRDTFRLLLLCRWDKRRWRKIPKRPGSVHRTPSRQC", "test": "[3H]NMS binding to CHO cell membranes expressing M1 mAChR", "conditions": "vs compound 1"}}, "data": [{"smiles": "COc1ccc(CCC(=O)OCC2(c3ccccc3)CCN(C)CC2)cc1OC", "note": "[Compound 6a]", "values": [{"measurement": "fold increase in affinity of the reverse ester", "setting": "[1]; 6a vs 4a, all three mAChRs", "value": "1 to 3", "unit": "fold"}]}, {"smiles": "COc1ccc(CCOC(=O)C2(c3ccccc3)CCN(C)CC2)cc1OC", "note": "[Compound 4a]", "values": [{"measurement": "subtype selectivity", "setting": "[1]; M5 over M1 and M3", "value": "not subtype selective"}, {"measurement": "decrease of affinity at M5 compared with compound 1", "setting": "[2]", "value": 30, "unit": "%"}, {"measurement": "fold higher affinity at M3 compared with compound 1", "setting": "[3]", "value": 19, "unit": "fold"}, {"measurement": "fold higher affinity at M1 compared with compound 1", "setting": "[4]", "value": 2, "unit": "fold"}]}]}
